Values after ≈ are worked out from the molar mass of the structure shown.
Assays:
Matrilysin = target: T1, Matrilysin (Homo sapiens, UniProt P09237); assay: Inhibitory activity against matrix metalloprotease-7
T1 sequence (P09237 whole entry): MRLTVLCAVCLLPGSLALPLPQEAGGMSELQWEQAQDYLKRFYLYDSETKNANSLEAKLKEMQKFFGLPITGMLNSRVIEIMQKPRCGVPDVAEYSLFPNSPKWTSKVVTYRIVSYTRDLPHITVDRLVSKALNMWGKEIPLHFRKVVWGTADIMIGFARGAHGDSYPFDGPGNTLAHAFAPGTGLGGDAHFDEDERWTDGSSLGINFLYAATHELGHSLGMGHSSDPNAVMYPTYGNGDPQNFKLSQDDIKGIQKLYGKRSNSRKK
In short: (§1)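 Inhibition of each enzyme (MMP-1 collagenase-1, MMP-2 gelatinase A, MMP-3 stromelysin, MMP-7 matrilysin, MMP-8 collagenase-2, MMP-9 gelatinase B) was measured at pH 7.4 and reported as binding values. Compounds were tested as racemic mixtures. Standard deviations were under 30% of the mean values.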

[1] = target: Matrix metalloproteinase-9 (Homo sapiens, UniProt P14780); assay: In vitro inhibition of human matrix metalloprotease-9; in short: as §1
[2] = target: 72 kDa type IV collagenase (Homo sapiens, UniProt P08253); assay: In vitro inhibitory activity against matrix metalloprotease-2
Neutrophil collagenase = Neutrophil collagenase (Homo sapiens, UniProt P22894); assay: Inhibitory activity against matrix metalloprotease-8
Stromelysin-1 [3] = target: T2, Stromelysin-1 (Homo sapiens, UniProt P08254); assay: (§2) In vitro inhibitory activity against matrix metalloprotease-3
Interstitial collagenase [4] = target: T3, Interstitial collagenase (Homo sapiens, UniProt P03956); assay: (§3) In vitro inhibitory activity against matrix metalloprotease-1
T3 sequence (P03956 whole entry): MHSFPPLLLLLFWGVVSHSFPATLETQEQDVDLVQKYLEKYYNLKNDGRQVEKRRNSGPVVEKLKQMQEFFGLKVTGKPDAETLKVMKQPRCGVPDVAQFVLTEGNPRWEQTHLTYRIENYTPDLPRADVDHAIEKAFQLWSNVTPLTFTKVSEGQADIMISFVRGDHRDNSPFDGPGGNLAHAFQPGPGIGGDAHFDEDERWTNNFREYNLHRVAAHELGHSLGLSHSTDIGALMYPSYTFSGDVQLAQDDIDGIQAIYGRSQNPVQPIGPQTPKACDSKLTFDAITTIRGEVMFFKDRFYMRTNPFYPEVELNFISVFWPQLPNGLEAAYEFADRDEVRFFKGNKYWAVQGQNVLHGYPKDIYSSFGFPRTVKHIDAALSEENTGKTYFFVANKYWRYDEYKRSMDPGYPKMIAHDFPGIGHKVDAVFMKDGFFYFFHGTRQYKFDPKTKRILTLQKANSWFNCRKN

Collagenase 3 = Collagenase 3 (Homo sapiens, UniProt P45452); assay: In vitro inhibitory activity against matrix metalloprotease-13
Interstitial collagenase [5] = target: T3, Interstitial collagenase; assay: as §3; in short: as §1; remark: listed apart in the source
Stromelysin-1 [6] = target: T2, Stromelysin-1; assay: as §2; in short: as §1; remark: listed apart in the source

Chain of 72 kDa type IV collagenase (P08253 whole entry): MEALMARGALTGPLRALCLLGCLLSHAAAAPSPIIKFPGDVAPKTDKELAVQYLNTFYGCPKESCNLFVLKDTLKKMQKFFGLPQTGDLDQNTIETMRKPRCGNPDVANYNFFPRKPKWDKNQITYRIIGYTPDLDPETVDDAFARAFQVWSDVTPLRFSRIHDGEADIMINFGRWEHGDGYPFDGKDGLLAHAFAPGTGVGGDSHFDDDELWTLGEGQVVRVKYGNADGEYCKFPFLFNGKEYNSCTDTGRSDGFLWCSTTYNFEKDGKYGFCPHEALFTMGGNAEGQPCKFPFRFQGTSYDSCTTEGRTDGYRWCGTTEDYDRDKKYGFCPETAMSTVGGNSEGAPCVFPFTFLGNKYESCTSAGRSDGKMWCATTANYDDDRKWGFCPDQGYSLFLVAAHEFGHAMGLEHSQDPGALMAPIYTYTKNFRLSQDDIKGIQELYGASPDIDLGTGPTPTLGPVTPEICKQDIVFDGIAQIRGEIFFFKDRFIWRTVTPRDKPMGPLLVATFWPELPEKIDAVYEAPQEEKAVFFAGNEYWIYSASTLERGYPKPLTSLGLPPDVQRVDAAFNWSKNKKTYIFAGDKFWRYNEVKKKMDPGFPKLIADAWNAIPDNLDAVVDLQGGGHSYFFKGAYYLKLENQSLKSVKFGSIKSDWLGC
T2 sequence (P08254 whole entry): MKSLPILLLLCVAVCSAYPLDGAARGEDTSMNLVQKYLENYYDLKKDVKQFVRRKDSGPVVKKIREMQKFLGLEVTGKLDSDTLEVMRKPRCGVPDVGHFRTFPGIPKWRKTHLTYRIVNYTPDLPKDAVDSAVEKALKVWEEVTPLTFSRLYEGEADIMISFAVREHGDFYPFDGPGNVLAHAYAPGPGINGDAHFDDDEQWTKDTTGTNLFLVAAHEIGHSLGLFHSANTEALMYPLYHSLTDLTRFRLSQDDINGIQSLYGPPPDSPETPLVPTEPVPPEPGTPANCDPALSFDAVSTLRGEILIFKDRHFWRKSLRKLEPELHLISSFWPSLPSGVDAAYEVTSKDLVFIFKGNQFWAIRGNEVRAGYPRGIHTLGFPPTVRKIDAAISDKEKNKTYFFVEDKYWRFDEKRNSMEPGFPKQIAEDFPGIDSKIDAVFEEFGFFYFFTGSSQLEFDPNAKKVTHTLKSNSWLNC
Chain of Matrix metalloproteinase-9 (P14780 whole entry): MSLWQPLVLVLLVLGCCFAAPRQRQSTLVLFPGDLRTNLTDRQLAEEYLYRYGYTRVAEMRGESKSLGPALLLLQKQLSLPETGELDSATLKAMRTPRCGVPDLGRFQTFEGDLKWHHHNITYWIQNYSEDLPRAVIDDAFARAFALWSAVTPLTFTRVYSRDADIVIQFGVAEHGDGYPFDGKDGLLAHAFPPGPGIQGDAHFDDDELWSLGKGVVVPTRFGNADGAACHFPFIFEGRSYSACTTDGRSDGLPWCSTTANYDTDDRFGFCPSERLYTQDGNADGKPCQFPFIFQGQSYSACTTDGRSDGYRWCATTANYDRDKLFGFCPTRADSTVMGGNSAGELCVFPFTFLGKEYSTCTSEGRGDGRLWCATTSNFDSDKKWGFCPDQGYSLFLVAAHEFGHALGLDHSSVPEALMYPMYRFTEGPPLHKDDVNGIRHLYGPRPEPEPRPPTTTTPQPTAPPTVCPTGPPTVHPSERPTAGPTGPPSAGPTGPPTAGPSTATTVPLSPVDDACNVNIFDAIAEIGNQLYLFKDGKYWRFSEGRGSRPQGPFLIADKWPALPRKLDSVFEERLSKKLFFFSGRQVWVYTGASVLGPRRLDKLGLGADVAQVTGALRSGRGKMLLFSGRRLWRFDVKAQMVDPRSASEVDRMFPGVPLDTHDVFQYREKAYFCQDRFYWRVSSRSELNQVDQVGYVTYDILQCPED
Chain of Neutrophil collagenase (P22894 whole entry): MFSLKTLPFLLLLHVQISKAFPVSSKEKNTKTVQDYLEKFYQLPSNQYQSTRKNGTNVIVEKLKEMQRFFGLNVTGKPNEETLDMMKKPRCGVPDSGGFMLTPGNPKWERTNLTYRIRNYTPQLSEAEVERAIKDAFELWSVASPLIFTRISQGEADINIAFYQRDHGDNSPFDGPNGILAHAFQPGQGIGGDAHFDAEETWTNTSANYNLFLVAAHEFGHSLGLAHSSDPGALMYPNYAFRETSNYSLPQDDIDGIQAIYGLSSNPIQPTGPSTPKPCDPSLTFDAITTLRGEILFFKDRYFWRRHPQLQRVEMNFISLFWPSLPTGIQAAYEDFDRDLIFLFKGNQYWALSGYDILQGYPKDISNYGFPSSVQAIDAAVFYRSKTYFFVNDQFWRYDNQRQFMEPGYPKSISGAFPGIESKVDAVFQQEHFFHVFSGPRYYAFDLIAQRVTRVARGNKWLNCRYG

Row | IC50 (Matrilysin) [nM] | IC50 [1] [nM] | IC50 [2] [nM] | IC50 (Interstitial collagenase [4]) [nM] | IC50 (Interstitial collagenase [5]) [nM] | IC50 (Stromelysin-1 [6]) [nM] | Structure (SMILES) | IC50 (Neutrophil collagenase) [nM] | IC50 (Stromelysin-1 [3]) [nM] | IC50 (Collagenase 3) [nM] | solubility (physchem) [µg/mL]
1 | > 10000 | 553 | 12.5 |  |  |  | COc1ccc(-c2ccc(S(=O)(=O)NC(CC#Cc3ccccc3)C(=O)O)cc2)cc1 (centres undefined) | 9.4 |  |  | 
2 | 3660 | 6.6 |  | 1370 |  |  | COc1ccc(-c2ccc(S(=O)(=O)N[C@@H](C(=O)O)C3CCN(C(=O)OC(C)(C)C)CC3)cc2)cc1 |  | 33.7 |  | 
3 | 5650 | 177 | 2.8 | 5210 |  |  | COC(=O)N1CCC(C(NS(=O)(=O)c2ccc(-c3ccc(OC)cc3)cc2)C(=O)O)CC1 (centres undefined) |  | 657 |  | 
4 | 3950 | 13.9 | 0.9 | 1850 |  |  | COCCOC(=O)N1CCC(C(C(=O)O)N(C)S(=O)(=O)c2ccc(-c3ccc(OC)cc3)cc2)CC1 (centres undefined) |  | 69.6 |  | 
5 | 8510 | 71.5 |  | 3490 |  |  | COc1ccc(-c2ccc(S(=O)(=O)N[C@H](C(=O)O)C3CCN(C(=O)OC(C)(C)C)CC3)cc2)cc1 |  | 345 |  | 
6 | > 10000 | 747 | 6.6 |  | 8710 |  | COc1ccc(-c2ccc(S(=O)(=O)N[C@H](C(=O)O)C(C)C)cc2)cc1 | 10.6 | 1890 | 24.2 | 
7 | 4370 | 137 | 3.2 | 4900 |  |  | COc1ccc(-c2ccc(S(=O)(=O)NC(C(=O)O)C3CCN(C(=O)CC(C)C)CC3)cc2)cc1 (centres undefined) |  | 739 |  | 
8 | 4240 | 1760 | 53 | 3890 |  | 4840 | COc1ccc(-c2ccc(S(=O)(=O)NC(C(=O)O)C3CCNCC3)cc2)cc1 (centres undefined) | 30.2 |  | 264 | 
9 | 2590 | 5.4 |  | 1420 |  |  | COc1ccc(-c2ccc(S(=O)(=O)NC(C(=O)O)C3CCN(C(=O)OC(C)(C)C)CC3)cc2)cc1 (centres undefined) |  | 56.4 |  | 
10 | 8570 | 50.8 | 1.1 | 1760 |  |  | COc1ccc(-c2ccc(S(=O)(=O)NC(C(=O)O)C3CCN(C(=O)N4CCOCC4)CC3)cc2)cc1 (centres undefined) |  | 221 |  | 
11 | > 10000 | 3110 | 91.3 | > 10000 |  |  | O=C(CC(CSc1ccccc1)C(=O)O)c1ccc(-c2ccc(Cl)cc2)cc1 (centres undefined) | 303 |  | 1570 | 
12 | 9870 | 94.9 | 1 | 2760 |  |  | CCOC(=O)N1CCC(C(NS(=O)(=O)c2ccc(-c3ccc(OC)cc3)cc2)C(=O)O)CC1 (centres undefined) |  | 162 |  | 

Row | Structure (SMILES) | IC50 (Matrilysin) [nM] | IC50 [1] [nM] | IC50 [2] [nM] | IC50 (Interstitial collagenase [4]) [nM] | IC50 (Interstitial collagenase [5]) [nM] | IC50 (Stromelysin-1 [6]) [nM] | IC50 (Neutrophil collagenase) [nM] | IC50 (Stromelysin-1 [3]) [nM] | IC50 (Collagenase 3) [nM] | solubility (physchem) [µg/mL]
13 | COCCOC(=O)N1CCC(C(NS(=O)(=O)c2ccc(-c3ccc(SC)cc3)cc2)C(=O)O)CC1 (centres undefined) | 1020 | 7.3 | 0.4 | 1080 |  |  | 1.8 | 40.6 | 1 | 3500 (≈ 6.7 mM)
14 | COCCOC(=O)N1CCC(C(NS(=O)(=O)c2ccc(-c3ccccc3)cc2)C(=O)O)CC1 (centres undefined) | > 10000 | 415 | 24.2 | 6050 |  |  | 44.8 | 418 | 55.3 | 
15 | COCCOC(=O)N1CCC(C(C(=O)O)N(CCOC)S(=O)(=O)c2ccc(-c3ccc(OC)cc3)cc2)CC1 (centres undefined) | 2650 | 9.1 | 0.6 | 1220 |  |  | 2.4 | 45.5 | 1 | 11100 (≈ 19.6 mM)
16 | COCCOC(=O)N1CCC(C(NS(=O)(=O)c2ccc(Oc3ccccc3)cc2)C(=O)O)CC1 (centres undefined) | > 10000 | 597 | 58.1 | > 10000 |  |  | 25.8 | 399 | 140 | 
17 | COc1ccc(-c2ccc(S(=O)(=O)NC(C(=O)O)C3CCN(C(=O)OC(C)C)CC3)cc2)cc1 (centres undefined) | 1740 | 11.7 | < 0.4 | 1400 |  |  | 1.5 | 41.8 | 1 | 130 (≈ 0.265 mM)
18 | CCCCOc1ccc(S(=O)(=O)NC(C(=O)O)C2CCN(C(=O)OCCOC)CC2)cc1 (centres undefined) | > 10000 | 2990 | 549 | > 10000 |  |  | 294 | 678 | 791 | 
19 | COCCOC(=O)N1CCC(C(C(=O)O)N(Cc2ccccn2)S(=O)(=O)c2ccc(-c3ccc(OC)cc3)cc2)CC1 (centres undefined) | 3640 | 18.7 | 1 | 3310 |  |  | 3.2 | 86.1 | 3 | 
20 | COCCOC(=O)N1CCC(C(NS(=O)(=O)c2ccc(-c3ccc(OC)cc3)cc2)C(=O)O)CC1 (stereo in doubt; 13g) | 4110 | 55 | 0.8 |  |  |  | 3.4 | 133 | 3.5 | 8070 (≈ 15.9 mM)
21 | COCCOC(=O)N1CCC(C(NS(=O)(=O)c2ccc(-c3ccc(OC)cc3)cc2)C(=O)O)CC1 (stereo in doubt; 14i) |  | < 0.4 |  |  |  |  | 0.5 | 13.8 | 0.4 | 
